Experimental data gathered from unrelated publications.
Each line is one published result; the experiments were not run side by side.
Spike glycoprotein: Spike glycoprotein (Severe acute respiratory syndrome coronavirus 2, UniProt P0DTC2)
SLC18A2: Synaptic vesicular amine transporter (SLC18A2, Homo sapiens, UniProt Q05940)

SMILES | target | test | setting | endpoint | value
CCOC(=O)c1ccc(OC(=O)CCCCCN=C(N)N)cc1 | Plasminogen (PLG, Homo sapiens, UniProt P00747) | enzyme activity, inhibitor | – | IC50 | 316 nM
CC[C@H](C)[C@H](NC(=O)[C@H](CCCCNC(=O)CN(CCNC(=O)CN(CCNC(=O)CN(CCNC(=O)CN(CCNC(=O)[C@H](CCCNC(=N)N)NC(C)=O)C(=O)Cn1ccc(N)nc1=O)C(=O)Cn1cnc2c(=O)[nH]c(N)nc21)C(=O)Cn1cnc2c(=O)[nH]c(N)nc21)C(=O)Cn1ccc(N)nc1=O)NC(=O)[C@H](CC(=O)O)NC(=O)[C@H](CO)NC(=O)[C@@H](NC(=O)[C@H](CCCNC(=N)N)NC(=O)[C@H](CCSC)NC(=O)[C@H](CO)NC(=O)[C@H](C)NC(=O)[C@H](CCC(=O)O)NC(=O)[C@H](C)NC(=O)[C@H](Cc1c[nH]cn1)NC(=O)CNC(=O)[C@H](CC(C)C)NC(=O)[C@H](CCC(=O)O)NC(=O)[C@H](CC(=O)O)NC(=O)[C@H](CC(C)C)NC(=O)[C@H](CC(C)C)NC(=O)[C@H](CCCNC(=N)N)NC(=O)[C@H](CCS)NC(=O)[C@H](CCCC(=O)NCCN(CC(=O)NCCN(CC(=O)NCCN(CC(=O)NCCN(CC(=O)N[C@@H](CCCNC(=N)N)C(N)=O)C(=O)Cn1cnc2c(=O)[nH]c(N)nc21)C(=O)Cn1ccc(N)nc1=O)C(=O)Cn1ccc(N)nc1=O)C(=O)Cn1cnc2c(=O)[nH]c(N)nc21)NC(=O)[C@H](CCC(=O)O)NC(=O)[C@H](Cc1ccc(O)cc1)NC(=O)[C@@H](NC(=O)[C@H](CCCCN)NC(=O)[C@H](CCC(N)=O)NC(=O)[C@H](CC(C)C)NC(=O)[C@@H](NC(=O)[C@H](Cc1c[nH]c2ccccc12)NC(=O)[C@H](CCC(=O)O)NC(=O)[C@H](CCCCN)NC(=O)[C@H](CC(=O)O)NC(C)=O)[C@@H](C)CC)[C@@H](C)CC)C(C)C)C(=O)N[C@@H](Cc1ccc(O)cc1)C(=O)N[C@@H](CCC(=O)O)C(=O)N[C@@H](Cc1ccccc1)C(=O)N[C@@H](CCSC)C(=O)N[C@@H](CCCCN)C(=O)N[C@@H](CCCCN)C(N)=O | Spike glycoprotein | binding, SPR | – | Kd | 5.2 nM
Cn1c(=O)c2[nH]cnc2n(C)c1=O | Solute carrier family 22 member 11 (SLC22A11, Homo sapiens, UniProt Q9NSA0) | transporter uptake, inhibitor | – | IC50 | 5600 nM
O=c1[nH]c2ccccc2n1C1CCN(CCCC(c2ccc(F)cc2)c2ccc(F)cc2)CC1 | SLC18A2 | transporter uptake, inhibitor, radiometric | cell membranes | IC50 | 386 nM
COc1ccc(C(=O)Nc2ccc3c(c2)C=CCP(=O)(O)O3)cc1 | Carbonic anhydrase 1 (CA1, Homo sapiens, UniProt P00915) | enzyme activity, inhibitor, stopped-flow | – | Ki | > 10000 nM
O=c1[nH]c2ccccc2n1CCCN1CCC(n2c(=O)[nH]c3cc(Cl)ccc32)CC1 | SLC18A2 | transporter uptake, inhibitor | – | IC50 | 58 nM
COc1cc(CCNC(C)c2ccccc2O)c(OC)cc1C#N (stereo not drawn) | Alpha-2A adrenergic receptor (ADRA2A, Homo sapiens, UniProt P08913) | cell-free assay, radioligand | – | Ki | 912 nM
CC[C@H](C)[C@H](NC(=O)[C@H](CCCCNC(=O)CN(CCNC(=O)CN(CCNC(=O)CN(CCNC(=O)CN(CCNC(=O)[C@H](CCCNC(=N)N)NC(C)=O)C(=O)Cn1ccc(N)nc1=O)C(=O)Cn1cnc2c(=O)[nH]c(N)nc21)C(=O)Cn1cnc2c(=O)[nH]c(N)nc21)C(=O)Cn1ccc(N)nc1=O)NC(=O)[C@H](CC(=O)O)NC(=O)[C@H](CO)NC(=O)[C@@H](NC(=O)[C@H](CCCNC(=N)N)NC(=O)[C@H](CCSC)NC(=O)[C@H](CO)NC(=O)[C@H](C)NC(=O)[C@H](CCC(=O)O)NC(=O)[C@H](C)NC(=O)[C@H](Cc1c[nH]cn1)NC(=O)CNC(=O)[C@H](CC(C)C)NC(=O)[C@H](CCC(=O)O)NC(=O)[C@H](CC(=O)O)NC(=O)[C@H](CC(C)C)NC(=O)[C@H](CC(C)C)NC(=O)[C@H](CCCNC(=N)N)NC(=O)[C@H](CS)NC(=O)[C@H](CCCC(=O)NCCN(CC(=O)NCCN(CC(=O)NCCN(CC(=O)NCCN(CC(=O)N[C@@H](CCCNC(=N)N)C(N)=O)C(=O)Cn1cnc2c(=O)[nH]c(N)nc21)C(=O)Cn1ccc(N)nc1=O)C(=O)Cn1ccc(N)nc1=O)C(=O)Cn1cnc2c(=O)[nH]c(N)nc21)NC(=O)[C@H](CCC(=O)O)NC(=O)[C@H](Cc1ccc(O)cc1)NC(=O)[C@@H](NC(=O)[C@H](CCCCN)NC(=O)[C@H](CCC(N)=O)NC(=O)[C@H](CC(C)C)NC(=O)[C@@H](NC(=O)[C@H](Cc1c[nH]c2ccccc12)NC(=O)[C@H](CCC(=O)O)NC(=O)[C@H](CCCCN)NC(=O)[C@H](CC(=O)O)NC(C)=O)[C@@H](C)CC)[C@@H](C)CC)C(C)C)C(=O)N[C@@H](Cc1ccc(O)cc1)C(=O)N[C@@H](CCC(=O)O)C(=O)N[C@@H](Cc1ccccc1)C(=O)N[C@@H](CCSC)C(=O)N[C@@H](CCCCN)C(=O)N[C@@H](CCCCN)C(N)=O | Spike glycoprotein | binding, SPR | – | Kd | 27 nM
O=C(Nc1ccc2c(c1)C=CCP(=O)(O)O2)c1ccccc1Br | Carbonic anhydrase 2 (CA2, Homo sapiens, UniProt P00918) | enzyme activity, inhibitor, stopped-flow | – | Ki | > 10000 nM
